Data taken from ChEMBL document CHEMBL2331367, “Alkaloids from Microcos paniculata with cytotoxic and nicotinic receptor antagonistic activities” (J Nat Prod, 2013).
pIC50: −log10 of the molar value. Calls of active or inactive are those of the source. The calls are words filed in the database; no cut-off is given here.

Legend:
HT-29 = experiment: Cytotoxicity against human HT-29 cells assessed as inhibition of cell proliferation after 3 days by SRB assay; type: functional, cell-based; settings: HT-29, 72 h
[1] = molecular target: Neuronal acetylcholine receptor; alpha4/beta2 (Homo sapiens) (UniProt P17787+P43681); experiment: Antagonist activity at human recombinant alpha4beta2 nAChR expressed in human HEKtsA201 cells assessed as inhibition of epibatidine-stimulated calcium accumulation at 10 uM pretreated and cotreated with epibatidine by fluorescence plate reader analysis; type: cell-based
Outline: (§1)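 HEKtsA201 cells stably expressing human α3β4 or α4β2 nAChR, plated 2.0–2.3×10^5/well on poly-L-ornithine 24 h before assay; loaded with Calcium 5 NW dye in HEPES-buffered Krebs, 1 h room temperature. Compound (10 μM) added at 20 s, then 1 μM epibatidine at 60 s while compound remained. Fluorescence (ex 485/em 525 nm) recorded 120 s; net response expressed as % of epibatidine control; triplicates.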

[2] = molecular target: Neuronal acetylcholine receptor; alpha3/beta4 (Homo sapiens) (UniProt P30926+P32297); experiment: Antagonist activity at human recombinant alpha3beta4 nAChR expressed in human HEKtsA201 cells assessed as inhibition of epibatidine-stimulated calcium accumulation at 10 uM pretreated and cotreated with epibatidine by fluorescence plate reader analysis; type: cell-based; outline: as §1
[3] = Cytotoxicity against human CCD-112CoN cells assessed as inhibition of cell proliferation after 3 days by SRB assay; type: cell-based; settings: 72 h
Outline: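 CCD-112CoN normal human colon cells grown in MEME with 10% FBS, pyruvate, non-essential amino acids, 37 °C 5% CO2; used ~70% confluent, 7,600 cells/well. Serial dilutions added in triplicate (10% DMSO vehicle), incubated 3 days; cells TCA-fixed, stained with 0.4% sulforhodamine B, dye solubilized in 10 mM Tris, absorbance 515 nm; IC50 by non-linear regression.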

[4] = Selectivity ratio of IC50 for human CCD-112CoN cells to IC50 for human HT29 cells; type: ADME, cell-based, HT-29; settings: CCD-112CoN cells and HT29 cells, read-out: Ratio IC50

Row | Compound | pIC50 (HT-29) | inhibition [1] [%] | inhibition [2] | pIC50 [3] | selectivity ratio [4]
1 | COc1ccc(CCNC(=O)/C=C/c2ccc(O)c(O)c2)cc1 | < 5.00 | 21.8 | 14% |  | 
2 | CCCC/C=C/C=C/C=C/[C@@H]1CC[C@@H](OC(C)=O)[C@H](C)N1C | < 5.00 | 44.1 |  |  | 
3 | CCCC/C=C/C=C/C=C/[C@@H]1CC[C@@H](O)[C@H](C)N1 |  | 59 | 53% |  | 
4 | CNC1(C)C2CCC(C2)C1(C)C (centres undefined) |  | 91.8 | 88.3% |  | 
5 | COc1cc2c3cc1Oc1cc(ccc1O)C[C@@H]1c4c(cc(OC)c(O)c4Oc4ccc(cc4)C[C@@H]3N(C)CC2)CC[N+]1(C)C |  | 61 | 54% |  | 
6 | O=C(OCC1CCCN(CCCc2ccccc2)C1)c1ccccc1-c1ccccc1 (centres undefined) |  | 39 | inactive |  | 
7 | O=C1c2ccccc2-c2c3c(cc4ccnc1c24)OCO3 [LIRIODENINE] | < 5.00 | 13.3 | 19.3% |  | 
8 | CCCC/C=C/C=C/C=C/[C@@H]1CC[C@@H](O)[C@H](C)N1C [MICROGREWIAPINE A] | 5.17 | 74 | 58.2% | 4.52 | 4
9 | CCCC/C=C/C=C/C=C/[C@@H]1CC[C@@H](O)[C@H](C)[N+]1(C)[O-] (some centres undefined) [MICROGREWIAPINE B] | < 5.00 | 79.3 | 82.7% |  | 
10 | CCCC/C=C/C=C/C=C/[C@@H]1CC[C@H](O)[C@H](C)[N+]1(C)[O-] (some centres undefined) [MICROGREWIAPINE C] | < 5.00 | 67.3 | 82.8% |  | 
11 | CC(=O)O[C@H]1C(=O)[C@@]2(C)[C@H]([C@H](OC(=O)c3ccccc3)[C@]3(O)C[C@H](OC(=O)[C@H](O)[C@@H](NC(=O)c4ccccc4)c4ccccc4)C(C)=C1C3(C)C)[C@]1(OC(C)=O)CO[C@@H]1C[C@@H]2O [PACLITAXEL] | 9.00 |  |  | 4.64 | 
